Measured values as given in ChEMBL document CHEMBL4406881, “Design, synthesis and biological evaluation of benzoylacrylic acid shikonin ester derivatives as irreversible dual inhibitors of tubulin and EGFR” (Bioorg Med Chem, 2019).
Active and inactive are the calls of the source. No cut-off for these calls is given here.

Tests used:
A549 [1] = assay: Induction of apoptosis in human A549 cells assessed as late apoptotic cells at 8 uM after 24 hrs by Annexin-V/PI staining based flow cytometry analysis (reference value: 5.69%); format: functional
Method in brief: (§1)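 A549 cells seeded overnight at 37 °C, 5% CO2, then exposed to 0, 2, 4, 8 or 12 µM for 24 h (dose series) or 8 µM for 0, 12, 24, 36 h (time series). Harvested, PBS-washed, stained with Annexin V-FITC and PI in binding buffer 15 min at room temperature in the dark, analysed by flow cytometry; three independent experiments.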

A549 [2] = assay: Cell cycle arrest in human A549 cells assessed as accumulation at G1 phase at 8 uM after 12 hrs by RNAse A/ PI staining based flow cytometric analysis (reference value: 67.69%); format: functional
Method in brief: (§2)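 A549 cells at 5.0×10^4 per well were grown 12 h at 37 °C. Treatment was 0, 2, 4 or 8 µM for 24 h, or 8 µM for 0, 12, 24 or 36 h. Cells were fixed in 70% ethanol at −20 °C for at least 12 h, then stained in PBS with 0.1 mg/mL RNase A and 5 µg/mL PI. At least 10,000 events per sample were collected by flow cytometry to give G0/G1, S and G2/M percentages.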

A549 [3] = assay: Induction of apoptosis in human A549 cells assessed as early apoptotic cells at 8 uM after 36 hrs by Annexin-V/PI staining based flow cytometry analysis (reference value: 2.02%); format: functional
A549 [4] = assay: Cell cycle arrest in human A549 cells assessed as accumulation at S phase at 8 uM after 36 hrs by RNAse A/ PI staining based flow cytometric analysis (reference value: 19.66%); format: functional; method in brief: as §2
A549 [5] = assay: Induction of apoptosis in human A549 cells assessed as increase in late apoptotic cells at 4 to 12 uM after 12 hrs by PI-staining based flow cytometric analysis; format: functional, cell-based
Method in brief: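 JC-1 staining of A549 cells treated for 12 h. CCCP-treated wells, 20 min at 37 °C, served as positive control. Collected cells were incubated with JC-1 solution at 37 °C for 30 min, washed, and analysed by flow cytometry for the fraction with high ΔΨm and for PI-positive cells. Results are mean ± S.E.M. of three replicates.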

A549 [6] = assay: Induction of apoptosis in human A549 cells assessed as necrotic cells after at 2 uM 24 hrs by Annexin-V/PI staining based flow cytometry analysis (reference value: 1.81%); format: functional; method in brief: as §1
A549 [7] = assay: Inhibition of Wnt/beta-catenin signaling pathway in human A549 cells assessed as increase in axin-2 expression by Western blot analysis; format: cell-based
Method in brief: (§3)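 A549 cells in 6-well plates were lysed in RIPA buffer with protease inhibitors on ice for 30 min and cleared at 4 °C. Protein was quantified by BCA, run on SDS-PAGE and transferred to PVDF. Membranes were blocked with milk, probed with primary antibody (1:1000) overnight at 4 °C, then secondary antibody (1:3000-1:5000) 1 h at RT. Detection by ECL; band densitometry normalised to GAPDH (β-actin also used). Three independent experiments.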

A549 [8] = assay: Cell cycle arrest in human A549 cells assessed as downregulation of cyclin A expression at 2 to 8 uM by immunoblot analysis; format: functional, cell-based
Method in brief: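 A549 lysates in RIPA buffer with protease inhibitors were run on SDS-PAGE and blotted to PVDF. Membranes were probed overnight at 4 °C with primary antibody at 1:1000, then secondary antibody at 1:3000-1:5000 for 1 h, and detected by ECL. Band intensity was normalised to GAPDH. Results are mean ± S.E.M. from three independent experiments.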

A549 [9] = assay: Cell cycle arrest in human A549 cells assessed as accumulation at G1 phase at 8 uM after 36 hrs by RNAse A/ PI staining based flow cytometric analysis (reference value: 67.69%); format: functional; method in brief: as §2
Tubulin (Homo sapiens) = Tubulin (Homo sapiens) (UniProt P68371+Q9H4B7+P0DPH7+P68366+Q13509+Q71U36+P04350+Q3ZCM7+P07437+P68363+Q9BQE3+Q6PEY2+Q13885+Q9BVA1+Q9BUF5); assay: Inhibition of microtubule polymerization in human A549 cells assessed as polymerized tubulin expression at 8 uM after 24 hrs by immuno blot analysis (reference value: 0.85); format: cell-based
Method in brief: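 Cells were lysed in hypotonic buffer 5 min at 37 °C and centrifuged 10000 rpm, 10 min, 25 °C. Soluble (supernatant) and polymerised (pellet) tubulin fractions were resolved by SDS-PAGE in equal amounts and immunoblotted for β-tubulin.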

[10] = target: T1, Epidermal growth factor receptor (Homo sapiens, UniProt P00533); assay: Inhibition of EGFR signalling in human A549 cells assessed as reduction in AKT phosphorylation after 24 hrs by Western blot analysis; format: cell-based; method in brief: as §3
A549 [11] = assay: Induction of apoptosis in human A549 cells assessed as early apoptotic cells at 8 uM after 24 hrs by Annexin-V/PI staining based flow cytometry analysis (reference value: 1.15%); format: functional
[12] = target: T1, Epidermal growth factor receptor; assay: Inhibition of EGFR signalling in human A549 cells assessed as reduction in EGFR phosphorylation after 24 hrs by Western blot analysis; format: cell-based; method in brief: as §3
[13] = Toxicity in ip dosed Balb/c mouse xenografted with human A549 cells assessed as effect on body weight at 2 to 4 mg/kg, ip administered once every two days for 32 days and measured for every 2 days; format: organism-based; conditions: in vivo
Method in brief: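 Female BALB/c nude mice (5-6 weeks) received 6×10^6 A549 cells s.c. in the flank. After two weeks (tumours ~90 mm³) they were split into 5 groups (n = 8). Dosing was 2 or 4 mg/kg, dissolved in DMSO, i.p. once every two days for 16 doses; DMSO vehicle served as control. Body weight and tumour volume (L×S²/2) were recorded every two days; mice were killed at day 32.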

A549 [14] = assay: Cell cycle arrest in human A549 cells assessed as accumulation at S phase at 8 uM after 24 hrs by RNAse A/ PI staining based flow cytometric analysis (reference value: 17.23%); format: functional; method in brief: as §2
A549 [15] = assay: Induction of apoptosis in human A549 cells assessed as late apoptotic cells at 8 uM after 12 hrs by Annexin-V/PI staining based flow cytometry analysis (reference value: 6.55%); format: functional; method in brief: as §1
A549 [16] = assay: Induction of apoptosis in human A549 cells assessed as early apoptotic cells at 8 uM after 12 hrs by Annexin-V/PI staining based flow cytometry analysis (reference value: 2.02%); format: functional
A549 [17] = assay: Induction of apoptosis in human A549 cells assessed as PARP cleavage expression at 2 to 8 uM after 24 hrs by Western blot analysis; format: functional, cell-based
Method in brief: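 Western blot of A549 cells treated for 24 h. Lysates in RIPA buffer were run on SDS-PAGE and transferred to PVDF. Primary antibody at 1:1000 overnight at 4 °C, secondary antibody at 1:3000-1:5000 for 1 h, ECL detection. Densitometry was normalised to GAPDH; mean ± S.E.M. from three independent experiments.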

T1 sequence (P00533 whole entry): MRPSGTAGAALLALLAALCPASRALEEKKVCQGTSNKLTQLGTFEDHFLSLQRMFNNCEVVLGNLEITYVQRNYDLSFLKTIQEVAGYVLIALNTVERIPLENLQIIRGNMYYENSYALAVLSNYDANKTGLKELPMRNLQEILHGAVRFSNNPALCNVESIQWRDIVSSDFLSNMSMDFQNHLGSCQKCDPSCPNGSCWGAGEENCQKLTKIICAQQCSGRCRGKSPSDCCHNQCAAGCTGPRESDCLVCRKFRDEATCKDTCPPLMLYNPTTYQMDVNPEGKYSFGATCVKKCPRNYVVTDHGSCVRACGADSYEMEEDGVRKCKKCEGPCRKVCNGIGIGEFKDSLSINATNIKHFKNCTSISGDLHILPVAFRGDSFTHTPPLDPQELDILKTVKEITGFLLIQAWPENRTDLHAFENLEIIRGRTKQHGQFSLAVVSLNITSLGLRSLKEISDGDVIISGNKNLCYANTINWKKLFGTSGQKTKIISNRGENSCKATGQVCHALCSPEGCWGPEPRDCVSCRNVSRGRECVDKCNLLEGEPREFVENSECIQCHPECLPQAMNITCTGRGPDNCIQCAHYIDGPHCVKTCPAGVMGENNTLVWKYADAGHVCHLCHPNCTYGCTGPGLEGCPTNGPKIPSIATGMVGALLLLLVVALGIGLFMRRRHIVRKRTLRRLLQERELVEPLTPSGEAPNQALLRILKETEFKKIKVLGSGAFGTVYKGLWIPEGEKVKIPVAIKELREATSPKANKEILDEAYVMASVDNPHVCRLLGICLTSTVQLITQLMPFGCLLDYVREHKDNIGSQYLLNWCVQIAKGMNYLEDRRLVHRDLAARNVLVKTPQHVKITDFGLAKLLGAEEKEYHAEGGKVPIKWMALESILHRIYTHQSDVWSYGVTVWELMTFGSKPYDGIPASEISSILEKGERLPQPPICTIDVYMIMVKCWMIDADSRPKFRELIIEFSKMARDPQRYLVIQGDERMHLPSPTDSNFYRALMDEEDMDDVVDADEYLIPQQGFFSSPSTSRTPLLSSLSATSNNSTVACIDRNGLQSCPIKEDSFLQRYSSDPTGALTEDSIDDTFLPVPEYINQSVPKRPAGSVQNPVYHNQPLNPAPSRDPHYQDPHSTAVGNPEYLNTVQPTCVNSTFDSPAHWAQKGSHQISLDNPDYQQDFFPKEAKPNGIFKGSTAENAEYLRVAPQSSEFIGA

Work on `CC(C)=CC[C@@H](OC(=O)/C=C\C(=O)c1ccc(F)cc1)C1=CC(=O)c2c(O)ccc(O)c2C1=O` yielded an Activity (A549 [1]) of 30.5%, an Activity (A549 [2]) of 55.88% and an Activity (A549 [3]) of 43.8%. The Activity (A549 [4]) was 22.57%, the Activity (A549 [5]) was “inactive” and the Activity (A549 [6]) was 2.2%. The inhibition (A549 [7]) was “Dose-dependent effect”, the Activity (A549 [8]) was “Active” and the Activity (A549 [9]) was 30.88%. The fold change (FC) (Tubulin (Homo sapiens)) was 0.69, the inhibition [10] was “Dose-dependent effect” and the Activity (A549 [11]) was 35.6%. The inhibition [12] was “Dose-dependent effect”, the Activity [13] was “Non-Toxic” and the Activity (A549 [14]) was 19.66%. For the same compound, the Activity (A549 [15]) was 10%, the Activity (A549 [16]) was 8.92% and the Activity (A549 [17]) was “Active”.
